Results gathered from unrelated publications.
Compare with care: the assays were run in different laboratories.

| SMILES | test | system | setting | endpoint | result |
| --- | --- | --- | --- | --- | --- |
| O=C1c2ccncc2C(=O)c2c1[nH]c1ccccc21 | – | rat, plasma | intravenous, 1 mg/kg, single dose | clearance | 13.1 mL/min |
| C=C(F)C(=O)N1CCN(c2nc(OC[C@@H]3CCCN3C)nc3c2CCN(c2cccc4cccc(Cl)c24)C3)C[C@@H]1CC#N | – | male Sprague-Dawley rat, plasma | intravenous, 5 mg/kg | clearance | 44 mL/min/kg |
| O=C1CC[C@H](N2Cc3cc(N4CCN(CC5CCN(c6ccc([C@@H]7c8ccc(O)cc8CC[C@@H]7c7ccccc7)cc6)CC5)CC4)ccc3C2=O)C(=O)N1 | – | male Sprague-Dawley rat, plasma | intravenous, 5 mg/kg, fed | clearance | 15.4 mL/min/kg |
| CN1Cc2c(N)cccc2C(=O)N1C1CCC(=O)NC1=O (centres unmarked) | – | male Sprague-Dawley rat, plasma | intravenous, 1 mg/kg | clearance | 31.8 mL/min/kg |
| Nc1ccc(/C=C/C(=O)NCc2cc3cc(-c4ccc(C(=O)N5CCC(F)(F)CC5)cc4)cc(-c4ccc(F)cc4)c3o2)cn1 | – | rat, plasma | intravenous, 1 mg/kg | clearance | 0.169 mL/min/kg |
| COc1ccccc1C(=O)/C=C/c1cn(Cc2cn(-c3ccnc4cc(Cl)ccc34)nn2)c2ccccc12 | haemolysis | human | 50 µM, 1 h, pH 7.4 | haemolysis | 1.7% |
| O=C(C=Cc1ccccc1)Nc1cc(-c2ccnc(N3CCC(O)CC3)c2)ccn1 | – | female Sprague-Dawley rat, plasma | intravenous, 5 mg/kg | clearance | 229 mL/min/kg |
| CC1(CN)CCN(c2cnc3c(Sc4ccncc4Cl)n[nH]c3n2)CC1 | – | male Sprague-Dawley rat, plasma | intravenous, 2 mg/kg | clearance | 223 mL/min/kg |
